The target of one data set is Rhodopsin kinase GRK1 (Bos taurus, UniProt P28327). The data set can be described thus: Inhibition of bovine GRK1 (1 to 535 residues) after 5 mins after 5 mins in presence of ATP by phosphorimaging assay.
A further data set concerns Liver. Briefly: Half life in CD-1 mouse liver microsomes at 1 uM measured up to 60 mins in presence of NADPH by LC-MS/MS analysis. Conditions: 1 h. It is filed as ADME, microsome. A general note: Liver microsomes are a subcellular fraction often used to study metabolism.
For data set [1], the target named is T1, Beta-adrenergic receptor kinase 1 (Mus musculus) (UniProt Q99MK8).
T1 sequence (whole entry): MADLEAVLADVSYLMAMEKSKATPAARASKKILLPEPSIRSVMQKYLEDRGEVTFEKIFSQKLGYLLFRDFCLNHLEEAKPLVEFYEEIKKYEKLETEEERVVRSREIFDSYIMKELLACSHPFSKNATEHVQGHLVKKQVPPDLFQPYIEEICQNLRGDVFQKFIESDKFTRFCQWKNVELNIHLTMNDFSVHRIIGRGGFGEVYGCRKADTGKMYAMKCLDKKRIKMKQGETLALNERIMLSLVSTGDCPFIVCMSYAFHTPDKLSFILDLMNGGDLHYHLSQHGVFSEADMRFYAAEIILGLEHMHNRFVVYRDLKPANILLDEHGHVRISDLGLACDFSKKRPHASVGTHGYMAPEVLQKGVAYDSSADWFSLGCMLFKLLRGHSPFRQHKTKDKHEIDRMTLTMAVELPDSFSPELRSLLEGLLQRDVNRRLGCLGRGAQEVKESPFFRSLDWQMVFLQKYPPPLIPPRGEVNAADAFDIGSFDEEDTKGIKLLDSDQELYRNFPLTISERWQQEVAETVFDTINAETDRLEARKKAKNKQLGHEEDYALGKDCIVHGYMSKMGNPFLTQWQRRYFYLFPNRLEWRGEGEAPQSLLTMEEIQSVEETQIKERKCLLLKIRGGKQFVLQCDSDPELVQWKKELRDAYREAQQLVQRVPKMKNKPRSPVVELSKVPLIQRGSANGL
The data set can be described thus: Inhibition of GRK2 in isoproterenol-stimulated C57/BL6 mouse cardiomyocytes assessed as increase in contractility by measuring cell shortening at 1 uM pretreated for 10 mins followed by beta-AR agonist isoproterenol addition for 2 mins.

For data set [2], the target named is G protein-coupled receptor kinase 5 (Bos taurus, UniProt P43249). The data set can be described thus: Inhibition of bovine GRK5 after 5 mins after 5 mins in presence of ATP by phosphorimaging assay.
A short description of data set [3]: Inhibition of mouse PKA using CREBtide as substrate after 30 mins in presence of ATP by ADP-Glo kinase assay. The essentials:
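Mouse PKA catalytic subunit activity by ADP-Glo luminescence per kit protocol; inhibition curves fitted to obtain values.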
On the technique in general: ADP-Glo turns the ADP formed in a reaction into a luminescent signal.

A short description of data set [4]: Plasma concentration in CD-1 mouse at 10 mg/kg, ip after 4 hrs administered as single dose by LC-MS/MS analysis. It is filed as ADME, organism-based. The essentials:
(§1)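 Female CD-1 mice given a single ip dose of 10 mg/kg in 15% DMSO/15% PEG-400/70% PBS (v/v); blood sampled at 0.5, 2, 4 and 7 h, centrifuged, plasma frozen at −80 °C; drug quantified by positive-ion MRM LC–MS/MS; parameters by noncompartmental analysis.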

In data set [5] the target is T1, Beta-adrenergic receptor kinase 1 (Mus musculus). The settings on record: C57/BL6.
Data set [6] has the same target. The data set can be described thus: Inhibition of GRK2 in isoproterenol-stimulated C57/BL6 mouse cardiomyocytes assessed as increase in contractility by measuring cell shortening at 0.1 uM pretreated for 10 mins followed by beta-AR agonist isoproterenol addition for 2 mins.
Data set [7] in a line: Plasma concentration in CD-1 mouse at 10 mg/kg, ip after 7 hrs administered as single dose by LC-MS/MS analysis. It counts as ADME, organism-based. The essentials: as §1
In another data set the test system is Mus musculus. The data set can be described thus: AUC (0 to 7 hrs) in CD-1 mouse at 10 mg/kg, ip administered as single dose by LC-MS/MS analysis. Conditions: in vivo. It is filed as ADME, organism-based. Further details: time < 7 hr, dose 10 mg/kg, route intraperitoneal. The essentials:
as §1

Data set [8] deals with T1, Beta-adrenergic receptor kinase 1 (Mus musculus). The data set can be described thus: Inhibition of GRK2 in isoproterenol-stimulated C57/BL6 mouse cardiomyocytes assessed as increase in contractility by measuring cell shortening at 0.5 uM pretreated for 10 mins followed by beta-AR agonist isoproterenol addition for 2 mins.

Active and inactive are the calls of the source. No cut-off for these calls is given here. Bounds are passed on as bounds.

Chain of Rhodopsin kinase GRK1 (P28327 whole entry, the tested form may be a part): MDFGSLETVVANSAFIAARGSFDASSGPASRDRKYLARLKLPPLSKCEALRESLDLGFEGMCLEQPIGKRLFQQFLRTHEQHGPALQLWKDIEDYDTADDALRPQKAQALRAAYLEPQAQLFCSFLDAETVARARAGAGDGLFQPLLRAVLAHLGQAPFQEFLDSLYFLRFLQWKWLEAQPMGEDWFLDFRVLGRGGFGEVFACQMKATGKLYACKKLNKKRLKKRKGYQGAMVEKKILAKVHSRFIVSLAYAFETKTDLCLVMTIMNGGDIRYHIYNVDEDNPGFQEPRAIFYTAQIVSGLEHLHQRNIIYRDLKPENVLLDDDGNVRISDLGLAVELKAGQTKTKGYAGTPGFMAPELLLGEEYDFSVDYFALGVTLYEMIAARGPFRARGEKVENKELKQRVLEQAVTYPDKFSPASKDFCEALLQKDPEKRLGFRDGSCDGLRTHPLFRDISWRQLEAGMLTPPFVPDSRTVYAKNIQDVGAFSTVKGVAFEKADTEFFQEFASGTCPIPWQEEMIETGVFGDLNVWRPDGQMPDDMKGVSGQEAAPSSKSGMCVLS
Chain of G protein-coupled receptor kinase 5 (P43249 whole entry): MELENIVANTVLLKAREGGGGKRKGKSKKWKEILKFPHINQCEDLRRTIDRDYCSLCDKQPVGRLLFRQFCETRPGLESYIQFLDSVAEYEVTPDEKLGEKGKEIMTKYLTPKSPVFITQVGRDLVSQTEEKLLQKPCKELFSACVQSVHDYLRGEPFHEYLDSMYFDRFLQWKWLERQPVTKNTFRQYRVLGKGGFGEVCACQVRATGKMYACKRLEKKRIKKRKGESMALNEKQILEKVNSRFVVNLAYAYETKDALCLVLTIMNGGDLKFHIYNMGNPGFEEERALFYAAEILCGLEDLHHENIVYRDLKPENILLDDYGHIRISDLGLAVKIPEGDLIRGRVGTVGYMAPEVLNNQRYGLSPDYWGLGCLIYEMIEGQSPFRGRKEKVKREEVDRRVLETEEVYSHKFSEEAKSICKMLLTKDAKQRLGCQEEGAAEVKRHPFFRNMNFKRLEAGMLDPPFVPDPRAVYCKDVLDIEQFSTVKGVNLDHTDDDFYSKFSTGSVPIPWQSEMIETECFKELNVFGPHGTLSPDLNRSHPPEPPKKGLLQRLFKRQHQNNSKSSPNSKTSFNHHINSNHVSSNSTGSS

As usually defined, the IC50 is the concentration needed to halve the response being measured. Regarding `CC1=C(C(=O)Nc2ccc3[nH]ncc3c2)C(c2ccc(F)cc2)NC(=O)N1` (centres undefined) [GSK-180736A], on Rhodopsin kinase GRK1, the 50% inhibitory concentration (IC50) was above 100 µM. Also, in the data set with Liver, the t1/2 is given as 20.6 min. The inhibition entry in data set [1] is “Active”.

Turning to `O=C(Cc1cc([C@@H]2CCNC[C@H]2COc2ccc3c(c2)OCO3)ccc1F)NCCc1cn[nH]c1`, the IC50 (at Rhodopsin kinase GRK1; in data set [2]; in data set [3]) was above 100 µM in each case.

As to `COc1ccccc1CNC(=O)c1cc([C@@H]2CCNC[C@H]2COc2ccc3c(c2)OCO3)ccc1F`, the IC50 (at Rhodopsin kinase GRK1; in data set [2]; in data set [3]) was above 100 µM each time.

As for `Fc1ccc([C@@H]2CCNC[C@H]2COc2ccc3c(c2)OCO3)cc1` [PAROXETINE], the IC50 (on Rhodopsin kinase GRK1; in [2]; in data set [3]) was above 100 µM throughout. In the data set on Liver, the t1/2 worked out at 24.3 min.

Consider `O=C(NCc1ccncc1)c1cc([C@@H]2CCNC[C@H]2COc2ccc3c(c2)OCO3)ccc1F`, for which the IC50 (on Rhodopsin kinase GRK1; in data set [2]; in [3]) was above 100 µM each time.

`O=C(NCc1cccnc1)c1cc([C@@H]2CCNC[C@H]2COc2ccc3c(c2)OCO3)ccc1F`: the figures for the IC50 (at Rhodopsin kinase GRK1; in data set [2]; in [3]) were above 100 µM, 76.3 µM and above 100 µM, respectively.

As to `COc1ccccc1CNC(=O)Cc1cc([C@@H]2CCNC[C@H]2COc2ccc3c(c2)OCO3)ccc1F`, the IC50 at Rhodopsin kinase GRK1 was above 100 µM; in data set [2], above 100 µM; in data set [3] it was 25.8 µM.

On to `O=C(NCc1c(F)cccc1F)c1cc([C@@H]2CCNC[C@H]2COc2ccc3c(c2)OCO3)ccc1F`, for which the IC50 on Rhodopsin kinase GRK1 is above 100 µM; in data set [2], 37.2 µM; in data set [3], above 100 µM.

As to `O=C(NCCc1ccncc1)c1cc([C@@H]2CCNC[C@H]2COc2ccc3c(c2)OCO3)ccc1F`, the IC50 (at Rhodopsin kinase GRK1; in [2]; in [3]) was above 100 µM throughout.

Consider `O=C(NCc1cn[nH]c1)c1cc([C@@H]2CCNC[C@H]2COc2ccc3c(c2)OCO3)ccc1F`, for which the IC50 (on Rhodopsin kinase GRK1; in data set [2]; in data set [3]) was above 100 µM each time.

Take `COc1cccc(OC)c1CNC(=O)c1cc([C@@H]2CCNC[C@H]2COc2ccc3c(c2)OCO3)ccc1F`: the 50% inhibitory concentration (IC50) at Rhodopsin kinase GRK1 was 32 µM; in [2], 38.4 µM; in data set [3], above 100 µM. For the same compound, in the data set on Liver, the t1/2 was 24.9 min.

As to `Cn1ccc(CNC(=O)c2cc([C@@H]3CCNC[C@H]3COc3ccc4c(c3)OCO4)ccc2F)n1`, the IC50 (on Rhodopsin kinase GRK1; in [2]; in [3]) was above 100 µM throughout.

For the compound `O=C(NCCc1cc[nH]n1)c1cc([C@@H]2CCNC[C@H]2COc2ccc3c(c2)OCO3)ccc1F`, the IC50 (at Rhodopsin kinase GRK1; in data set [2]; in data set [3]) was above 100 µM in each case.

Turning to `Cc1cccc(C)c1CNC(=O)c1cc([C@@H]2CCNC[C@H]2COc2ccc3c(c2)OCO3)ccc1F`, the IC50 at Rhodopsin kinase GRK1 is 24.5 µM; in data set [2] it was 42.3 µM; in [3], above 100 µM. In the data set on Liver, the t1/2 is listed as 45.9 min.

On to `CCCn1c(CNc2cccc(C(=O)NCc3c(F)cccc3F)c2)nnc1-c1ccncn1`, for which the IC50 turned out to be 9.1 µM on Rhodopsin kinase GRK1 and 2.2 µM in [2].

For the compound `O=C(Cc1cc([C@@H]2CCNC[C@H]2COc2ccc3c(c2)OCO3)ccc1F)NCc1ccccn1`, the IC50 at Rhodopsin kinase GRK1 was 60 µM; in [2], above 100 µM; in data set [3] it was 48.2 µM.

Take `COc1cccc(OC)c1CNC(=O)c1cc(C2NC(=O)NC(C)=C2C(=O)Nc2ccc3[nH]ncc3c2)ccc1F` (centres undefined): the IC50 (on Rhodopsin kinase GRK1; in [2]; in [3]) was above 100 µM in each case. The t1/2 in the data set with Liver was found to be 3.82 min.

As to `O=C(NCc1ccccc1)c1cc([C@@H]2CCNC[C@H]2COc2ccc3c(c2)OCO3)ccc1F`, the IC50 is above 100 µM at Rhodopsin kinase GRK1, 84.3 µM in data set [2] and above 100 µM in data set [3].

Consider `O=C(NCc1ncc[nH]1)c1cc([C@@H]2CCNC[C@H]2COc2ccc3c(c2)OCO3)ccc1F`, for which the IC50 at Rhodopsin kinase GRK1 is above 100 µM; in data set [2], 14.8 µM; in [3] it was above 100 µM.

As for `Cn1nccc1CNC(=O)c1cc([C@@H]2CCNC[C@H]2COc2ccc3c(c2)OCO3)ccc1F`, the IC50 (at Rhodopsin kinase GRK1; in [2]; in data set [3]) was above 100 µM throughout.

Consider `O=C(NCCc1c[nH]cn1)c1cc([C@@H]2CCNC[C@H]2COc2ccc3c(c2)OCO3)ccc1F`, for which the IC50 (on Rhodopsin kinase GRK1; in [2]; in data set [3]) was above 100 µM each time.

With `Cc1cc(CNC(=O)c2cc([C@@H]3CCNC[C@H]3COc3ccc4c(c3)OCO4)ccc2F)n[nH]1`, the figures for the IC50 (on Rhodopsin kinase GRK1; in data set [2]; in [3]) were 86.5 µM, 4 µM and above 100 µM, respectively. Also, the t1/2 in the data set with Liver is recorded as 10.3 min.

As for `O=C(NCCc1ccccc1)c1cc([C@@H]2CCNC[C@H]2COc2ccc3c(c2)OCO3)ccc1F`, the IC50 (at Rhodopsin kinase GRK1; in [2]; in [3]) was above 100 µM each time.

As to `O=C(NCc1ccccc1C(F)(F)F)c1cc([C@@H]2CCNC[C@H]2COc2ccc3c(c2)OCO3)ccc1F`, the concentration for half-maximal inhibition (IC50) at Rhodopsin kinase GRK1 is above 100 µM; in [2], 75.7 µM; in data set [3] it was above 100 µM.

`O=C(NCc1ccn[nH]1)c1cc([C@@H]2CCNC[C@H]2COc2ccc3c(c2)OCO3)ccc1F` had a concentration at 4 h in data set [4] of 270 nM. The MEC in data set [5] worked out at 0.1 µM. Besides, the IC50 in [3] was above 100 µM. Further, the inhibition entry in [6] was “Active”. In data set [7], the concentration at 7 h was found to be 43 nM.

With `O=C(NCCc1c(F)cccc1F)c1cc([C@@H]2CCNC[C@H]2COc2ccc3c(c2)OCO3)ccc1F`, the IC50 was above 100 µM on Rhodopsin kinase GRK1, 10.2 µM in [2] and above 100 µM in [3].

Consider `O=C(Cc1cc([C@@H]2CCNC[C@H]2COc2ccc3c(c2)OCO3)ccc1F)NCCc1ccccn1`, for which the IC50 (on Rhodopsin kinase GRK1; in [2]; in data set [3]) was above 100 µM in each case.

By AUC is commonly meant concentration integrated over time. The low end stands for less exposure, the high end for more exposure. In turn, `Cn1c(CNc2cccc(C(=O)NCc3ccccc3C(F)(F)F)c2)nnc1-c1ccncc1` gave a concentration at 4 h in data set [4] of 5 nM. Also, the figures for the IC50 (on Rhodopsin kinase GRK1; in data set [2]) were 52.1 µM and 9.2 µM, respectively. In the data set with Mus musculus, this compound displayed an AUC of 1.9 µM·h. In addition, the concentration at 7 h in data set [7] is 6 nM.

Consider `O=C(NCCc1cccnc1)c1cc([C@@H]2CCNC[C@H]2COc2ccc3c(c2)OCO3)ccc1F`, for which the concentration for half-maximal inhibition (IC50) (at Rhodopsin kinase GRK1; in data set [2]; in [3]) was above 100 µM each time.

On to `O=C(NCc1ccccn1)c1cc([C@@H]2CCNC[C@H]2COc2ccc3c(c2)OCO3)ccc1F`, for which the inhibition result in data set [8] and in data set [1] was “inactive” throughout. Besides, the IC50 on Rhodopsin kinase GRK1 is above 100 µM; in data set [2], 17.1 µM; in [3], above 100 µM. Also, the t1/2 with Liver stood at 3.15 min.

As to `CNC(=O)c1cc([C@@H]2CCNC[C@H]2COc2ccc3c(c2)OCO3)ccc1F`, the IC50 (at Rhodopsin kinase GRK1; in data set [2]; in [3]) was above 100 µM in each case.

With `O=C(NCc1c(Cl)cccc1Cl)c1cc([C@@H]2CCNC[C@H]2COc2ccc3c(c2)OCO3)ccc1F`, the IC50 was 25.8 µM at Rhodopsin kinase GRK1, 33.2 µM in data set [2] and above 100 µM in data set [3]. Moreover, the t1/2 with Liver is on record as 36.4 min.

For the compound `O=C(NCCc1ccccn1)c1cc([C@@H]2CCNC[C@H]2COc2ccc3c(c2)OCO3)ccc1F`, the IC50 (at Rhodopsin kinase GRK1; in data set [2]; in [3]) was above 100 µM each time.

Consider `O=C(NCCc1cn[nH]c1)c1cc([C@@H]2CCNC[C@H]2COc2ccc3c(c2)OCO3)ccc1F`, for which the IC50 (at Rhodopsin kinase GRK1; in data set [2]; in data set [3]) was above 100 µM in each case.
